Inconclusive results are not listed.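 How the source made its calls, unless noted: active means growth inhibition above 25% in both replicates, a cutoff set 3 SD above the mean; inconclusive means above 25% in only one replicate; inactive means the rest.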
Tests used:
[1] = OD615 S. cerevisiae growth inhibition, permissive medium, pilot counter-assay, permissive growth control for S. cerevisiae lifespan shortening project (AID 705); details: OD615, 24 h, at 10 µM, stronger effect = higher value
Procedure, shortened: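 System: Engineered DeaD yeast | Buffer or medium: SC raffinose/galactose permissive medium | Doses: 10 µM single dose, 0.25% DMSO | Times: 24 h exposure, 30 °C | Measured by: OD615 turbidity read | Read-out: Yeast growth inhibition indicated by reduced 24 h OD615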

[2] = Restrictive medium S. cerevisiae growth inhibition, OD615, pilot screen of yeast lifespan reduction project, restrictive growth control (AID 706;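 active means growth inhibition above a set limit, 3 SD over mean compound inhibition, in both replicates, cut at about 43% in these data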;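 further: modified DeaD lifespan yeast strain shifted to restrictive glucose medium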); details: OD615, 48 h, at 10 µM, stronger effect = higher value
Procedure, shortened: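 Assay system: engineered S. cerevisiae DeaD strain; Buffer or medium: CSMM-D glucose medium; Dosing: 10 µM compound, 0.25% DMSO; Times: cell pre-growth 4 h, compound exposure 48 h, 30 °C; Detection: absorbance (optical density) measured at 615 nm.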

[3] = viability gain of MRP-1-high H69AR cells under doxorubicin, pilot screen, MRP-1 activator project, CellTiter-Glo, duplicate (AID 807;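 active means viability increase at or above a cutoff of the median across tested compounds plus 3 SD, cut at about 8.5% in these data, passing the limit was not always enough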;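 further: compound pretreatment 18-22 h then 72 h combined with doxorubicin; 0% = doxorubicin alone and 100% = vehicle without doxorubicin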); details: H69AR viability with doxorubicin, CellTiter-Glo luminescence; at 10 µM; stronger effect = higher value
[4] = growth suppression of beta-catenin knockout HCT116, pilot screen, human colon tumor cells (AID 823;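 active means cell viability at or below a set limit in both duplicate runs, the limit being the all-compound median minus 4 SD, cut at about 23% in these data, passing the limit was not always enough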;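 further: 0% = wells killed by 20 µM Hyamine and 100% = untreated DMSO cell wells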); details: CellTiter-Glo, 60 h, at 10 µM, stronger effect = lower value
[5] = growth suppression of PTEN-deleted HCT116, pilot screen, cell-based, HCT116 clonal line, CellTiter-Glo (AID 824;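 active means viability at or below 27.92% in each of two runs, the all-compound median minus 4 SD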;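 further: 0% = 20 µM Hyamine control and 100% = vehicle cell control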); details: 60 h, at 10 µM, stronger effect = lower value
[6] = inhibitors of the yeast RAM network, pilot screen, dse1pr::URA3 reporter, 5-FOA selection (AID 869;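 active means inhibition over a set limit, the all-compound mean plus 3 SD, in both replicate runs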;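 further: 0% = DMSO wells with no growth and 100% = 10 µM 1-NA-PP1 with full growth; RAM network block rescues cells from 5-FOA so hits raise OD615 growth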); details: S. cerevisiae dse1pr::URA3 5-FOA growth, OD615, 2 d; at 10 µM; stronger effect = higher value; strain carries analog-sensitive mutant Cbk1 kinase
[7] = RAM signaling pathway blockade in yeast – S. cerevisiae, Pdr1DBD-CYC8 efflux-inhibited sensitized strain, primary screen (AID 1298;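 active means RAM network inhibition above 8.4% in each of two replicates, 3 SD over the compound average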;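 further: 0% = DMSO untreated cells without growth and 100% = 10 µM 1-NA-PP1 full growth; higher means more yeast growth rescued from 5-FOA killing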); details: S. cerevisiae cbk1-as DSE1-URA3 strain, 5-FOA growth OD615, 2 d; at 50 µM; stronger effect = higher value

COc1cccc2cc(C(=O)N3CCC(C)CC3)c(=O)oc12
inactive: growth inhibition [1] -2.37% | growth inhibition [2] -3.85% | viability increase [3] -0.12% | viability [4] 96.8% | viability [5] 90.5% | inhibition [6] 1.17% | RAM network inhibition [7] 4.51%

COc1ccc(-n2nnc3c(=O)n(CC(=O)N4CCC(C)CC4)cnc32)cc1
inactive: growth inhibition [1] 8.16% | growth inhibition [2] 3.46% | viability increase [3] -0.52% | viability [4] 95.8% | viability [5] 92.3% | inhibition [6] 1.77% | RAM network inhibition [7] 2.64%

CCC(C)NC(=O)C(NS(=O)(=O)c1ccc2c(c1)c(=O)n(C)c(=O)n2C)c1ccccc1 (centres undefined)
inactive: growth inhibition [1] -5.69% | growth inhibition [2] -11.3% | viability increase [3] -1.17% | viability [4] 101% | viability [5] 96.6% | inhibition [6] 1.19% | RAM network inhibition [7] 4.7%

O=C(c1cnn2c(C(F)(F)F)cc(-c3ccccc3)nc12)N1CCOCC1
inactive: growth inhibition [1] -14.6% | growth inhibition [2] -10% | viability increase [3] -2.81% | viability [4] 103% | viability [5] 99.8% | inhibition [6] 0.505% | RAM network inhibition [7] -1.1%

Cc1cccc(N2CC(c3nc4ccccc4n3C)CC2=O)c1C (centres undefined)
inactive: growth inhibition [1] -8.87% | growth inhibition [2] 3.04% | viability increase [3] -3.04% | viability [4] 104% | viability [5] 95.2% | inhibition [6] 1.46% | RAM network inhibition [7] 3.58%

C=CCn1c(SCCOC)nc2c1c(=O)[nH]c(=O)n2C
inactive: growth inhibition [1] 2.12% | growth inhibition [2] 0.43% | viability increase [3] -2.47% | viability [4] 99% | viability [5] 95% | inhibition [6] 0.665% | RAM network inhibition [7] -0.26%

CCc1ccccc1S(=O)(=O)Cc1ccc(C(=O)N2CCN(c3ccccn3)CC2)o1
inactive: growth inhibition [1] -8.76% | growth inhibition [2] -27% | viability increase [3] -3.28% | viability [4] 84.1% | viability [5] 78% | inhibition [6] 1.54% | RAM network inhibition [7] 2.4%

CC(C)(C)NC(=O)c1cnn2c1NC(c1ccc(F)cc1)CC2C(F)(F)F (centres undefined)
inactive: growth inhibition [1] -14.6% | growth inhibition [2] -18.1% | viability increase [3] -0.08% | viability [4] 89.5% | viability [5] 87.1% | inhibition [6] 3.81% | RAM network inhibition [7] 6.9%

CC1CCN(C(=O)C(Cc2ccccc2)n2cccc2)CC1 (centres undefined)
inactive: growth inhibition [1] -6.79% | growth inhibition [2] -8.94% | viability increase [3] -3.15% | viability [4] 87.9% | viability [5] 79% | inhibition [6] 2.27% | RAM network inhibition [7] 5.92%

Cc1c(C)n(C(=O)CSc2nncn2C)c2ccccc12
inactive: growth inhibition [1] 3.06% | growth inhibition [2] 12.8% | viability increase [3] -2.73% | viability [4] 93.2% | viability [5] 98.1% | inhibition [6] 0.94% | RAM network inhibition [7] 3%

CC(=O)N1CCN(CCN=CC2=C(O)CC(c3cccs3)CC2=O)CC1 (centres undefined)
inactive: growth inhibition [1] -6.7% | growth inhibition [2] -2.31% | viability increase [3] -0.76% | viability [4] 93.1% | viability [5] 103% | inhibition [6] -0.455% | RAM network inhibition [7] -0.41%

OC(COc1ccccc1)Cn1cc(Br)cn1 (centres undefined)
inactive: growth inhibition [1] -3.63% | growth inhibition [2] -8.39% | viability increase [3] -0.64% | viability [4] 106% | viability [5] 96.1% | inhibition [6] 1.23% | RAM network inhibition [7] 0.93%

Cn1cc(S(=O)(=O)N2CCN(Cc3ccccc3)CC2)c(=O)n(C)c1=O
inactive: growth inhibition [1] -11.9% | growth inhibition [2] -10.5% | viability increase [3] -0.5% | viability [4] 95.2% | viability [5] 95.5% | inhibition [6] 0.755% | RAM network inhibition [7] -0.22%

COc1ccc(S(=O)(=O)N2CCN(C)CC2)c2ccccc12
inactive: growth inhibition [1] -8.04% | growth inhibition [2] -2.78% | viability increase [3] -3.62% | viability [4] 102% | viability [5] 91.3% | inhibition [6] 1.06% | RAM network inhibition [7] 2.19%

Cn1c(=O)c2cc(S(=O)(=O)NC(Cc3ccccc3)C(=O)NCc3ccco3)ccc2n(C)c1=O (centres undefined)
inactive: growth inhibition [1] -16.4% | growth inhibition [2] -11.4% | viability increase [3] -4.79% | viability [4] 101% | viability [5] 92% | inhibition [6] 2.81% | RAM network inhibition [7] 4.39%

Cc1nn(-c2ccccc2)c(Cl)c1C(=O)Nc1c(C)n(C)n(-c2ccccc2)c1=O
inactive: growth inhibition [1] -9% | growth inhibition [2] -23% | viability increase [3] -0.99% | viability [4] 102% | viability [5] 94.3% | inhibition [6] 0.935% | RAM network inhibition [7] 3.15%

CCCOC(=O)CC1C(=O)NCCN1Cc1ccc(F)cc1 (centres undefined)
inactive: growth inhibition [1] -12.3% | growth inhibition [2] -6.77% | viability increase [3] -1.04% | viability [4] 104% | viability [5] 98.3% | inhibition [6] 2.83% | RAM network inhibition [7] 1.73%

COc1cccc(-n2c(=O)[nH]cc(C(=O)Nc3ccc4c(c3)OCCO4)c2=O)c1
inactive: growth inhibition [1] -8.56% | growth inhibition [2] -1.22% | viability increase [3] -1.26% | viability [4] 105% | viability [5] 101% | inhibition [6] 3.17% | RAM network inhibition [7] 5.22%

CCOC(=O)C1CCN(C(c2cccc(OC)c2)c2sc3nc(C)nn3c2O)CC1 (centres undefined)
inactive: growth inhibition [1] -2.67% | growth inhibition [2] -6.39% | viability increase [3] -1.96% | viability [4] 94.2% | viability [5] 95.9% | inhibition [6] 0.11% | RAM network inhibition [7] -0.51%

O=C(COc1ccccc1)NCc1nnc(SCC(=O)Nc2nccs2)n1-c1ccccc1
inactive: growth inhibition [1] -10.1% | growth inhibition [2] -4.89% | viability increase [3] -1.46% | viability [4] 101% | viability [5] 101% | inhibition [6] 2.13% | RAM network inhibition [7] 4.48%

CCC1Oc2ccccc2N(CC(=O)NCCCN2CCOCC2)C1=O (centres undefined)
inactive: growth inhibition [1] -2.59% | growth inhibition [2] 4.67% | viability increase [3] -1.49% | viability [4] 109% | viability [5] 105% | inhibition [6] 1.29% | RAM network inhibition [7] 0.62%

O=C(NCc1cccs1)C1CCCN1S(=O)(=O)c1ccccc1F (centres undefined)
inactive: growth inhibition [1] -2.45% | growth inhibition [2] -6.33% | viability increase [3] -0.97% | viability [4] 102% | viability [5] 90.7% | inhibition [6] 0.91% | RAM network inhibition [7] 2.5%

CCCNC(=O)CS(=O)Cc1nc(-c2cccc(OC)c2)oc1C (centres undefined)
inactive: growth inhibition [1] -6.84% | growth inhibition [2] -0.045% | viability increase [3] -2.3% | viability [4] 96.6% | viability [5] 95.2% | inhibition [6] 1.2% | RAM network inhibition [7] -0.38%

NC(=O)CSc1ncnc2c1oc1ccccc12
inactive: growth inhibition [1] -17.7% | growth inhibition [2] -9.65% | viability increase [3] -2.08% | viability [4] 99.5% | viability [5] 91.6% | inhibition [6] 0.41% | RAM network inhibition [7] 0.74%

CSc1ccc(CN2CCC(O)CC2)cc1
inactive: growth inhibition [1] -12.7% | growth inhibition [2] -15.8% | viability increase [3] -0.93% | viability [4] 102% | viability [5] 100% | inhibition [6] 1.4% | RAM network inhibition [7] 5.11%

CCn1c(=O)c2cc(C(=O)NCCN3CCOCC3)sc2c2ccccc21
inactive: growth inhibition [1] -7.14% | growth inhibition [2] -3.89% | viability increase [3] -4.73% | viability [4] 92.2% | viability [5] 76.1% | inhibition [6] 2.47% | RAM network inhibition [7] 1.02%

COc1ccc(-c2nc(C#N)c(NCCCN3CCOCC3)o2)cc1
inactive: growth inhibition [1] 0.22% | growth inhibition [2] -5.34% | viability increase [3] -0.09% | viability [4] 103% | viability [5] 94% | inhibition [6] 1.28% | RAM network inhibition [7] 0.89%

O=C(NCCc1ccccc1)C1CCN(C(=O)c2sccc2-n2cccc2)CC1
inactive: growth inhibition [1] -0.295% | growth inhibition [2] -8.75% | viability increase [3] -1.15% | viability [4] 101% | viability [5] 93.8% | inhibition [6] 3.48% | RAM network inhibition [7] 4%

Cc1ccc(OCCN2CCCCCC2)c(C)c1
inactive: growth inhibition [1] -6.26% | growth inhibition [2] 2.46% | viability increase [3] -3.81% | viability [4] 71.1% | viability [5] 70.4% | inhibition [6] 1.21% | RAM network inhibition [7] 2.8%

CCN1CCN(CC(O)COc2ccc(C(C)=O)cc2)CC1 (centres undefined)
inactive: growth inhibition [1] -5.8% | growth inhibition [2] -1.04% | viability increase [3] 0.34% | viability [4] 98.8% | viability [5] 100% | inhibition [6] 0.405% | RAM network inhibition [7] 0.31%

CC(=O)CCc1c(C)[nH]c2ccc(NC(C)=O)cc2c1=O
inactive: growth inhibition [1] 5.26% | growth inhibition [2] 8.18% | viability increase [3] -0.95% | viability [4] 100% | viability [5] 98% | inhibition [6] 0.77% | RAM network inhibition [7] 2.81%

COc1ccc(OCC(=O)N2CCN(C(=O)c3ccccc3)CC2)cc1
inactive: growth inhibition [1] -15.8% | growth inhibition [2] -9.8% | viability increase [3] 1.19% | viability [4] 91.1% | viability [5] 87.2% | inhibition [6] 1.66% | RAM network inhibition [7] 0.47%

— PubChem BioAssay
